Entries after “also recorded” stand apart in the source; their conditions may differ. Where two headings read alike, the source gives them in different places.
What was measured:
serum urate (sUA) = assay: Serum urate; format: in vivo, human; settings: 7 days, adults with gout
Procedure, shortened: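 Adults with gout, 7-day periods; second dose of twice-daily regimen given after evening meal ~10 hours after first. Serum sampled at preset intervals on baseline (day −1) and days 7–35; non-ULT subjects started colchicine ~day −7. Emax as maximum per cent sUA change from baseline; mixed-effects model (sequence, treatment fixed; subject random; baseline covariate) giving least-squares means.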

[1] = format: in vivo, human
Procedure, shortened: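 Adults with gout, open-label, randomised by incomplete block design; 7-day treatment periods, oral dosing ~30 min after standardised breakfast. Serial plasma samples on days 7–35 and timed total-catch urine (1-hour rising to 2- or 10-hour intervals) with scheduled water intake. Plasma by protein precipitation, urine diluted with water; LC-MS/MS. Mixed-effects model (treatment fixed, subject random); geometric means.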

[2] = Safety and tolerability, phase IIa study in adults with gout; format: in vivo, human; settings: all dose combinations of verinurad (2.5–20 mg) and allopurinol 300 mg once daily
[3] = single oral 10 mg dose, healthy volunteers; cited from earlier work
[4] = allopurinol 600 mg once daily vs 300 mg twice daily
[5] = verinurad 2.5 mg + allopurinol 300 mg once daily
[6] = verinurad 20 mg + allopurinol 300 mg once daily

SMILES: Oc1ncnc2[nH]ncc12 [allopurinol, reference compound]
- least-squares mean Emax (maximum per cent decrease in sUA from baseline) (serum urate (sUA); allopurinol 300 mg once daily alone): 40%
- least-squares mean Emax (maximum per cent decrease in sUA from baseline) (serum urate (sUA); allopurinol 300 mg twice daily alone): 54%
- least-squares mean Emax (maximum per cent decrease in sUA from baseline) (serum urate (sUA); allopurinol 600 mg once daily alone): 54%
- least-squares geometric mean ratio (90% CI), allopurinol Cmax [1, 4]: 204 (162 to 257)
- change of allopurinol Ae0–24 and CLR0–24 by verinurad ([1]; verinurad at any dose (2.5–20 mg) + allopurinol 300 mg once daily): generally unchanged

SMILES: O=c1[nH]c(=O)c2c[nH]nc2[nH]1 [oxypurinol]
- least-squares geometric mean ratio (90% CI), oxypurinol Cmax [1, 4]: 122 (103 to 146)

SMILES: CC(C)(Sc1ccncc1-c1ccc(C#N)c2ccccc12)C(=O)O [verinurad]
- least-squares mean Emax (maximum per cent decrease in sUA from baseline) (serum urate (sUA); [5]): 47%
- least-squares mean Emax (maximum per cent decrease in sUA from baseline) (serum urate (sUA); verinurad 5 mg + allopurinol 300 mg once daily): 59%
- least-squares mean Emax (maximum per cent decrease in sUA from baseline) (serum urate (sUA); verinurad 7.5 mg + allopurinol 300 mg once daily): 60%
- least-squares mean Emax (maximum per cent decrease in sUA from baseline) (serum urate (sUA); verinurad 10 mg + allopurinol 300 mg once daily): 67%
- least-squares mean Emax (maximum per cent decrease in sUA from baseline) (serum urate (sUA); verinurad 15 mg + allopurinol 300 mg once daily): 68%
- least-squares mean Emax (maximum per cent decrease in sUA from baseline) (serum urate (sUA); [6]): 74%
- Tmax ([1]; human, plasma, oral, median Tmax, range across verinurad doses 2.5–20 mg in combination with allopurinol 300 mg once daily): 3 to 3.97 h
- Ae0–24 (amount excreted in urine) [1, 5]: 17.8 µg
- Ae0–24 (amount excreted in urine) [1, 6]: 165 µg
- effect of verinurad on plasma PK of allopurinol ([1]; verinurad 2.5–20 mg + allopurinol 300 mg once daily): no effect; also recorded: did not affect
- tolerability [2]: generally well tolerated
- tolerability ([2]; listed as Verinurad): well tolerated
- fraction of dose absorbed [3]: ~ 64%
- median time to maximum observed plasma concentration (Tmax) [3]: 0.5 h
- terminal half-life [3]: 15 h

Reference: PMC5845419 (RMD Open, 2018)
